# ChEMBL document CHEMBL4706681, “New 2-Pyrazoline and Hydrazone Derivatives as Potent and Selective Monoamine Oxidase A Inhibitors” (J Med Chem, 2021)
# Legend:
# [1] = target: T1, Amine oxidase [flavin-containing] A (Homo sapiens, UniProt P21397); experiment: Reversible inhibition of human MAO-A assessed as residual enzyme activity at 4 fold IC50 incubated for 15 mins and measured before dialysis by dialysis method relative to control
# T1 sequence (P21397 whole entry): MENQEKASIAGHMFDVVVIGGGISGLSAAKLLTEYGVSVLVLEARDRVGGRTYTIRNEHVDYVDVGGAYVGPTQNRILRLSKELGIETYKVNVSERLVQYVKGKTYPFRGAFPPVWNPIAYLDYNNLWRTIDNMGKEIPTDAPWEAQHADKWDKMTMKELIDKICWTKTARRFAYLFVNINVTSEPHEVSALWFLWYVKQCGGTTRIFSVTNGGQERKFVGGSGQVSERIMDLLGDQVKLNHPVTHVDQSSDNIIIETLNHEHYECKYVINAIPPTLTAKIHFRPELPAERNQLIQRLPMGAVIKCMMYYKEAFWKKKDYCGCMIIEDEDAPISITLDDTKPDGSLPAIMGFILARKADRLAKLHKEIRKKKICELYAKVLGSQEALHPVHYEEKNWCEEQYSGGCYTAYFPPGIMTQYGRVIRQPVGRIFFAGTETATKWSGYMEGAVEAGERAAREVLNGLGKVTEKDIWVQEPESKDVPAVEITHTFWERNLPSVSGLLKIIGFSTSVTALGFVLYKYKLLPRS
# How it was run: (§1)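 Dialysed (MWCO 12 000) at 4 °C for 24 h against 100 mM potassium phosphate pH 7.4, 5% sucrose, buffer changed twice. Dialysed and undialysed mixtures assayed together; residual activity from triplicates.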
# [2] = Cytotoxicity against human HepG2 cells assessed as cell viability at 15 uM incubated for 2 hrs by MTT assay relative to control; format: cell-based; settings: read-out: Activity
# How it was run: (§2)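 HepG2 human hepatoma cells; viability read by MTT assay, with 0.1% DMSO as vehicle control. Viability given as % of control, mean ± SEM (n = 3); p < 0.05 taken as significant.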
# [3] = Ex vivo inhibition of MAOA in CD1 mouse brain homogenates assessed as MAOA level at 3 mg/kg, po administered via gavage for 7 days and measured 1 hr post last dose by monoamine oxidase assay (reference value: 0.39 +/- 0.04 nmol/min/mg); format: functional; settings: time 7 day
# [4] = Ex vivo inhibition of MAOA in CD1 mouse brain homogenates assessed as 5-HT levels at 3 mg/kg, po administered via gavage for 7 days and measured 1 hr post last dose by ELISA kit method (reference value: 0.78 +/- 0.01 ug/g); format: functional; settings: time 7 day
# [5] = Ex vivo inhibition of MAOA in CD1 mouse brain homogenates assessed as MAOA level at 20 mg/kg, po administered administered as single acute dose via gavage and measured after 1 hr by monoamine oxidase assay (reference value: 0.40 +/- 0.012 nmol/min/mg); format: functional
# [6] = target: T1, Amine oxidase [flavin-containing] A; experiment: Reversible inhibition of human MAO-A assessed as residual enzyme activity at 4 fold IC50 incubated for 15 mins and measured 24 hrs post dialysis by dialysis method relative to control; settings: 24.25 h, time 1455 min; how it was run: as §1
# [7] = Cytotoxicity against human HepG2 cells assessed as cell viability at 7.5 uM incubated for 2 hrs by MTT assay relative to control; format: cell-based; settings: read-out: Activity; how it was run: as §2
# [8] = target: T2, Amine oxidase [flavin-containing] B (Homo sapiens, UniProt P27338); experiment: Reversible inhibition of human MAO-B assessed as residual enzyme activity at 4 fold IC50 incubated for 15 mins and measured before dialysis relative to control; how it was run: as §1
# T2 sequence (P27338 whole entry): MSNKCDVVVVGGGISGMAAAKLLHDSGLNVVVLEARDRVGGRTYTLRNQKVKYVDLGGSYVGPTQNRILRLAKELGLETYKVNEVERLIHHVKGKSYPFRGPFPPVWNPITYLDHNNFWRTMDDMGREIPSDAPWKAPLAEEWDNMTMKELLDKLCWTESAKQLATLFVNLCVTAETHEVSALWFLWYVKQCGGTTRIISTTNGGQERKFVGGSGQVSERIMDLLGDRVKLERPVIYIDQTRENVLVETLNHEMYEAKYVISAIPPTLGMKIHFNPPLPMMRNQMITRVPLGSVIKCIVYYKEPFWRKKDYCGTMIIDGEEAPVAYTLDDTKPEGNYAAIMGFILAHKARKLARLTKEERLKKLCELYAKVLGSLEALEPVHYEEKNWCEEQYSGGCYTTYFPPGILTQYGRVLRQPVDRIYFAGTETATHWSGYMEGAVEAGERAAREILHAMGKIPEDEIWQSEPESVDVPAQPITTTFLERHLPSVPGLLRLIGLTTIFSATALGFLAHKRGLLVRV
# [9] = target: T2, Amine oxidase [flavin-containing] B; experiment: Reversible inhibition of human MAO-B assessed as residual enzyme activity at 4 fold IC50 incubated for 15 mins and measured 24 hrs post dialysis relative to control; settings: 24.25 h, time 1455 min; how it was run: as §1
# [10] = Ex vivo inhibition of MAOA in CD1 mouse brain homogenates assessed as inhibition of 5-HT deamination by measuring 5-HIAA metabolite levels by using at 10 mg/kg, po administered via gavage for 7 days and measured 1 hr post last dose by HPLC analysis (reference value: 0.33 +/- 0.02 ug/g); format: functional; settings: time 7 day
# [11] = Ex vivo inhibition of MAOA in CD1 mouse brain homogenates assessed as inhibition of 5-HT deamination by measuring 5-HIAA metabolite levels by using at 3 mg/kg, po administered via gavage for 7 days and measured 1 hr post last dose by HPLC analysis (reference value: 0.33 +/- 0.02 ug/g); format: functional; settings: time 7 day
# [12] = Ex vivo inhibition of MAOA in CD1 mouse brain homogenates assessed as 5-HT levels at 1 mg/kg, po administered via gavage for 7 days and measured 1 hr post last dose by ELISA kit method (reference value: 0.78 +/- 0.01 ug/g); format: functional; settings: time 7 day
# [13] = Ex vivo inhibition of MAOA in CD1 mouse brain homogenates assessed as inhibition of 5-HT deamination by measuring 5-HIAA metabolite levels by using at 1 mg/kg, po administered via gavage for 7 days and measured 1 hr post last dose by HPLC analysis (reference value: 0.33 +/- 0.02 ug/g); format: functional; settings: time 7 day
# [14] = Ex vivo inhibition of MAOA in CD1 mouse brain homogenates assessed as MAOA level at 1 mg/kg, po administered via gavage for 7 days and measured 1 hr post last dose by monoamine oxidase assay (reference value: 0.39 +/- 0.04 nmol/min/mg); format: functional; settings: time 7 day
# [15] = Ex vivo inhibition of MAOA in CD1 mouse brain homogenates assessed as MAOA level at 10 mg/kg, po administered via gavage for 7 days and measured 1 hr post last dose by monoamine oxidase assay (reference value: 0.39 +/- 0.04 nmol/min/mg); format: functional; settings: time 7 day
# [16] = Ex vivo inhibition of MAOA in CD1 mouse brain homogenates assessed as 5-HT levels at 10 mg/kg, po administered via gavage for 7 days and measured 1 hr post last dose by ELISA kit method (reference value: 0.78 +/- 0.01 ug/g); format: functional; settings: time 7 day
# [17] = Cytotoxicity against human HepG2 cells assessed as cell viability at 30 uM incubated for 2 hrs by MTT assay relative to control; format: cell-based; settings: read-out: Activity; how it was run: as §2
# [18] = Permeability of compound in PBS/EtOH buffer (70:30) at 25 ug/ml incubated for 16 hrs by UV plate reader based PAMPA-BBB
SMILES,Activity [1],"viability at 2 h, 15 µM [2]",Activity [3],Activity [4],Activity [5],Activity [6],"viability at 2 h, 7.5 µM [7]",Activity [8],Activity [9],Activity [10],Activity [11],Activity [12],Activity [13],Activity [14],Activity [15],Activity [16],"viability at 2 h, 30 µM [17]","Papp at 16 h, 25 ug/ml [18]"
O=C(NCCN1CCOCC1)c1ccc(Cl)cc1 [MOCLOBEMIDE],36%,88.5%,0.41 nmol/min/mg,0.79 µg/g,0.35 nmol/min/mg,93.77%,90.8%,88%,89.55%,0.3 µg/g,0.32 µg/g,0.78 µg/g,0.33 µg/g,0.41 nmol/min/mg,0.4 nmol/min/mg,0.82 µg/g,86%,
COc1ccc(C2=NN(C(=O)Cn3c(=O)oc4ccc(C)cc43)C(c3cccc(OC)c3OC)C2)cc1 (centres undefined),22.16%,99.6%,0.34 nmol/min/mg,0.85 µg/g,,92.55%,101%,74.19%,94.16%,0.29 µg/g,0.3 µg/g,0.8 µg/g,0.32 µg/g,0.39 nmol/min/mg,0.27 nmol/min/mg,0.99 µg/g,84.9%,8.05 ×10⁻⁶ cm/s
